In ChEMBL document CHEMBL1136656, “Synthesis and Biological activity of kappa opioid receptor agonists. Part 2: preparation of 3-aryl-2-pyridone analogues generated by solution- and solid-phase parallel synthesis methods” (Bioorg Med Chem Lett, 2003):

Tests used:
Mu-type opioid receptor = Mu-type opioid receptor (Homo sapiens, UniProt P35372); experiment: Inhibition of [125I]Enkephalin binding to human mu opioid receptor from membranes of HEK293 cells; format: cell membranes
Summary of the method: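 Filter binding on membranes of HEK293 cells overexpressing human mu opioid receptor, measuring displacement of [125I]-Enkephalin. IC50 came from full dose–response curves on purified material, in single determinations.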

[1] = target: Delta-type opioid receptor (Homo sapiens, UniProt P41143); experiment: Inhibition of [125I]deltorphin binding to human delta opioid receptor from membranes of HEK293 cells; format: cell membranes
Summary of the method: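 Displacement of [125I]-Deltorphin from membranes of HEK293 cells overexpressing human delta opioid receptor, read by classical filter binding. IC50 came from full dose–response curves on purified material, in single determinations.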

[2] = target: T1, Kappa-type opioid receptor (Homo sapiens, UniProt P41145); experiment: Inhibition of [125I]-(D-Pro10)-Dynorphin A binding to human kappa opioid receptor from membranes of HEK293 cells; format: cell membranes
Summary of the method: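 Classical filter binding on membranes from HEK293 cells overexpressing human kappa opioid receptor, measuring displacement of [125I]-(D-Pro10)-Dynorphin A. Purified compounds were run as full dose–response curves and reported as mean IC50 ± SEM. Crude or partially purified mixtures were screened at a single concentration for percent inhibition of radioligand binding.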

[3] = target: T1, Kappa-type opioid receptor; experiment: Inhibitory concentration against [125I]-(D-Pro10)-Dynorphin A binding to human kappa opioid receptor from membranes of HEK293 cells; format: cell membranes; conditions: concentration not given here
Summary of the method: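 Filter binding on membranes from HEK293 cells overexpressing the human kappa opioid receptor. Displacement of [125I]-(D-Pro10)-Dynorphin A was measured, with full dose–response curves on purified material. IC50 is the mean of determinations, quoted with SEM.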

[4] = target: T1, Kappa-type opioid receptor; experiment: Effective dose for agonistic activity towards human kappa opioid receptor from membranes of HEK293 cells was determined by radiolabeled [35S]GTP-gamma-S, assay; format: functional, cell membranes

Sequence of Delta-type opioid receptor (P41143 whole entry): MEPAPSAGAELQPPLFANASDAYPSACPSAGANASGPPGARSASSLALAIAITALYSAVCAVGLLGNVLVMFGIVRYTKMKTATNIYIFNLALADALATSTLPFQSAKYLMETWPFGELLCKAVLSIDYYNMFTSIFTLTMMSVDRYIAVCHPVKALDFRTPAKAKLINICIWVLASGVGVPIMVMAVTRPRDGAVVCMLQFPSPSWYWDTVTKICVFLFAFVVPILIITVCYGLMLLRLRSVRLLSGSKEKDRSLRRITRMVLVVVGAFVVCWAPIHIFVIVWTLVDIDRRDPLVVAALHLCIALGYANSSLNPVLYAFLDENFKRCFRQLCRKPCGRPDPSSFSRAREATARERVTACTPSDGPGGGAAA
Sequence of Mu-type opioid receptor (P35372 whole entry): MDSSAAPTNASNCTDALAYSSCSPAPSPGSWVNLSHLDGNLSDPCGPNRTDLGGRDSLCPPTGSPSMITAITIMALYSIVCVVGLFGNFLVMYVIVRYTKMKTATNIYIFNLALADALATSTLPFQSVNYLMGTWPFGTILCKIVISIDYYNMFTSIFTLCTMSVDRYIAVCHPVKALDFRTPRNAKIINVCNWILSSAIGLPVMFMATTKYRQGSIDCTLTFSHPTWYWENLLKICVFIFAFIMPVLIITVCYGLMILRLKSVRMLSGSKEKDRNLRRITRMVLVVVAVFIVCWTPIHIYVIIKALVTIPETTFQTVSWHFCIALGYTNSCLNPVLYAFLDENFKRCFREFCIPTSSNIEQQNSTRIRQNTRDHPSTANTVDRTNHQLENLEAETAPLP
T1 sequence (P41145 whole entry): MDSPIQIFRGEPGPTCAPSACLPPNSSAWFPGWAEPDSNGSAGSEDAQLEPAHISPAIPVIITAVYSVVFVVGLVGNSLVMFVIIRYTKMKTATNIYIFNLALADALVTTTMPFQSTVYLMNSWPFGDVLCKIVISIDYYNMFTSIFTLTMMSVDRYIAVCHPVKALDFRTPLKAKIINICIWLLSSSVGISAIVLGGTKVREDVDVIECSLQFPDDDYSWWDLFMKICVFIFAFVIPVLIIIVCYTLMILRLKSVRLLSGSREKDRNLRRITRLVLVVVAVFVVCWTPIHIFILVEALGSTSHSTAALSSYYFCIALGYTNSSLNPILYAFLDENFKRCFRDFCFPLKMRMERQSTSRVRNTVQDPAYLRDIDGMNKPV

Which IC50 (Mu-type opioid receptor) does the source give for `O=C(O)COc1cccc(C(CN2CCCC2)n2cccc(-c3ccc(C(F)(F)F)cc3)c2=O)c1` (stereo unspecified) here?
Its IC50 is greater than 10 µM.

And the IC50 [1]?
Its IC50 is 5.6 µM.

And the IC50 [2]?
Its IC50 is 420 nM.

What does the source list for `Cc1ccc(Nc2cccn(C(CN3CCCC3)c3ccccc3)c2=O)cc1` (stereo unspecified)?
IC50 [1]: > 10 µM; IC50 [2]: 94 nM

What does the source list for `O=c1c(-c2ccc(C(F)(F)F)cc2)cccn1C(CN1C=CC=CC=N1)c1ccccc1` (stereo unspecified)?
IC50 (Mu-type opioid receptor): > 10 µM; IC50 [1]: > 10 µM; IC50 [2]: 1400 nM

`O=c1c(-c2ccc(C(F)(F)F)cc2)cccn1C(Cn1ccnc1)c1ccccc1` (stereo unspecified) was tested. Which IC50 [2] did it give?
The IC50 was greater than 10000 nM.

What does the source list for `Cc1ccc(C(C)Nc2cccn(C(CN3CCCC3)c3ccccc3)c2=O)cc1` (stereo unspecified)?
IC50 (Mu-type opioid receptor): > 10 µM; IC50 [1]: > 10 µM; IC50 [2]: 330 nM

Which results are given for `O=c1c(-c2ccccc2)cccn1C(CN1CCC(O)C1)c1ccccc1` (stereo in doubt; 20a)?
IC50 (Mu-type opioid receptor): > 10 µM; IC50 [1]: > 10 µM; IC50 [2]: 465 nM

How did the IC50 [1] turn out when `COc1ccccc1-c1cccn(C(CN2CCC(O)C2)c2ccccc2)c1=O` (stereo unspecified) was run?
Its IC50 is greater than 10 µM.

What about the IC50 [2] of the same compound?
Its IC50 is 94 nM.

Which results are given for `COc1ccc(Cl)cc1-c1cccn(C(CN2CCC(O)C2)c2ccccc2)c1=O` (stereo unspecified)?
IC50 (Mu-type opioid receptor): 0.19 µM; IC50 [1]: > 10 µM; IC50 [2]: 53 nM

For `O=C1COc2ccc(C(CN3CCCC3)n3cccc(-c4ccc(C(F)(F)F)cc4)c3=O)cc2N1` (stereo unspecified), which IC50 (Mu-type opioid receptor) is on record?
The IC50 was greater than 10 µM.

What about the IC50 [1] of the same compound?
The IC50 was greater than 10 µM.

What about the IC50 [2] of the same compound?
The IC50 was 57 nM.

What does the source list for `O=c1c(-c2ccc(F)cc2)cccn1C(CN1CCC(O)C1)c1ccccc1` (stereo unspecified)?
IC50 (Mu-type opioid receptor): > 10 µM; IC50 [1]: > 10 µM; IC50 [2]: 33 nM

How did the IC50 (Mu-type opioid receptor) turn out when `O=c1c(-c2ccc(C(F)(F)F)cc2)cccn1C(CN1CCOCC1)c1ccccc1` (stereo unspecified) was run?
Its IC50 is greater than 10 µM.

What about the IC50 [1] of the same compound?
Its IC50 is greater than 10 µM.

What about the IC50 [2] of the same compound?
Its IC50 is 700 nM.

What does the source list for `CC(=O)c1ccc(-c2cccn(C(CN3CCC(O)C3)c3ccccc3)c2=O)s1` (stereo unspecified)?
IC50 (Mu-type opioid receptor): > 10 µM; IC50 [1]: > 10 µM; IC50 [2]: 38 nM

For `O=c1c(-c2ccccc2)ccnn1C(CN1CCCC1)c1ccccc1` (stereo unspecified), which IC50 [2] is on record?
The IC50 was 550 nM.

For `O=c1c(Nc2ccc(C(F)(F)F)cc2)cccn1C(CN1CCCC1)c1ccccc1` (stereo unspecified), which IC50 (Mu-type opioid receptor) is on record?
The IC50 was 10 µM.

And the IC50 [1]?
The IC50 was greater than 10 µM.

What about the IC50 [2] of the same compound?
Its IC50 is 82 nM.

What does the source list for `CCN(CC)c1ccc(C(CN2CCCC2)n2cccc(-c3ccc(C(F)(F)F)cc3)c2=O)cc1` (stereo unspecified)?
IC50 (Mu-type opioid receptor): > 10 µM; IC50 [1]: > 10 µM; IC50 [2]: 3080 nM

`O=c1c(-c2ccccc2)nccn1C(CN1CCCC1)c1ccccc1` (stereo unspecified) was tested. Which IC50 [2] did it give?
The IC50 was 2450 nM.

Which IC50 (Mu-type opioid receptor) does the source give for `Nc1cccc(-c2cccn(C(CN3CCC(O)C3)c3ccccc3)c2=O)c1` (stereo unspecified) here?
Its IC50 is 2.91 µM.

What about the IC50 [1] of the same compound?
The IC50 was greater than 10 µM.

And the IC50 [2]?
The IC50 was 25 nM.

With `O=c1c(-c2ccc(OC(F)(F)F)cc2)cccn1C(CN1CCC(O)C1)c1ccccc1` (stereo unspecified) as the compound, how does the IC50 (Mu-type opioid receptor) read?
Its IC50 is greater than 5 µM.

And the IC50 [1]?
Its IC50 is greater than 10 µM.

And the IC50 [2]?
Its IC50 is 7.6 nM.

`O=c1c(-c2ccccc2)cccn1C(CN1CCC(O)C1)c1ccccc1` (stereo in doubt; 14f) was tested. Which IC50 (Mu-type opioid receptor; hek293) did it give?
The IC50 was greater than 10 µM.

What about the IC50 ([1]; hek293) of the same compound?
The IC50 was greater than 10 µM.

What about the IC50 [2] of the same compound?
The IC50 was 470 nM.

Which results are given for `COc1ccc(OC)c(-c2cccn(C(CN3CCC(O)C3)c3ccccc3)c2=O)c1` (stereo unspecified)?
IC50 (Mu-type opioid receptor): 2.22 µM; IC50 [1]: > 10 µM; IC50 [2]: 6.9 nM

How did the IC50 (Mu-type opioid receptor) turn out when `CC(=O)c1ccc(-c2cccn(C(CN3CCC(O)C3)c3ccccc3)c2=O)cc1` (stereo unspecified) was run?
The IC50 was 1.75 µM.

What about the IC50 [1] of the same compound?
The IC50 was greater than 10 µM.

What about the IC50 [2] of the same compound?
Its IC50 is 14 nM.

What does the source list for `O=Cc1ccccc1-c1cccn(C(CN2CCC(O)C2)c2ccccc2)c1=O` (stereo unspecified)?
IC50 [1]: > 10 µM; IC50 [2]: 13 nM

`Cc1cc(-c2cccn(C(CN3CCC(O)C3)c3ccccc3)c2=O)ccc1F` (stereo unspecified) was tested. Which IC50 (Mu-type opioid receptor) did it give?
The IC50 was greater than 5 µM.

And the IC50 [1]?
The IC50 was greater than 10 µM.

What about the IC50 [2] of the same compound?
Its IC50 is 8.4 nM.

Which results are given for `COc1ccc(C(CN2CCCC2)n2cccc(-c3ccc(C(F)(F)F)cc3)c2=O)cc1` (stereo unspecified)?
IC50 (Mu-type opioid receptor): > 10 µM; IC50 [1]: > 10 µM; IC50 [2]: 320 nM

For `O=c1c(-c2cccc(OC(F)(F)F)c2)cccn1C(CN1CCC(O)C1)c1ccccc1` (stereo unspecified), which IC50 (Mu-type opioid receptor) is on record?
Its IC50 is greater than 5 µM.

And the IC50 [1]?
Its IC50 is greater than 10 µM.

And the IC50 [2]?
The IC50 was 22 nM.

For `O=c1c(-c2ccccc2)cncn1C(CN1CCCC1)c1ccccc1` (stereo unspecified), which IC50 [2] is on record?
The IC50 was 1760 nM.

Which results are given for `O=c1c(-c2ccc(Cl)cc2Cl)cccn1C(CN1CCCC1)c1ccccc1` (stereo unspecified)?
IC50 (Mu-type opioid receptor): 2.1 µM; IC50 [1]: > 10 µM; IC50 [2]: 2.3 nM

For `O=C(O)c1cccc(-c2cccn(C(CN3CCC(O)C3)c3ccccc3)c2=O)c1` (stereo unspecified), which inhibition [3] is on record?
Its inhibition is 41%.

How did the IC50 (Mu-type opioid receptor) turn out when `COc1ccc(F)cc1-c1cccn(C(CN2CCC(O)C2)c2ccccc2)c1=O` (stereo unspecified) was run?
Its IC50 is greater than 10 µM.

And the IC50 [1]?
Its IC50 is 0.46 µM.

What about the IC50 [2] of the same compound?
The IC50 was 5.5 nM.

What about the ED50 [4] of the same compound?
The ED50 was 32 nM.

Which results are given for `O=c1c(-c2ccc(Cl)cc2Cl)cncn1C(CN1CCCC1)c1ccccc1` (stereo unspecified)?
IC50 (Mu-type opioid receptor): 9.6 µM; IC50 [1]: > 10 µM; IC50 [2]: 41 nM; ED50 [4]: 615 nM

With `O=c1c(-c2cccc(CO)c2)cccn1C(CN1CCC(O)C1)c1ccccc1` (stereo unspecified) as the compound, how does the IC50 (Mu-type opioid receptor) read?
The IC50 was greater than 5 µM.

What about the IC50 [1] of the same compound?
Its IC50 is greater than 10 µM.

What about the IC50 [2] of the same compound?
Its IC50 is 9.6 nM.

`COc1cccc(OC)c1-c1cccn(C(CN2CCC(O)C2)c2ccccc2)c1=O` (stereo unspecified) was tested. Which IC50 (Mu-type opioid receptor) did it give?
Its IC50 is 3.91 µM.

And the IC50 [1]?
Its IC50 is greater than 10 µM.

And the IC50 [2]?
Its IC50 is 9.8 nM.

With `O=c1c(Nc2ccccc2)cccn1C(CN1CCCC1)c1ccccc1` (stereo unspecified) as the compound, how does the IC50 [2] read?
The IC50 was greater than 1000 nM.
